Laboratory results as given in PMC5003678 (European journal of medicinal chemistry, 2016).

Columns and labels:
[1] = test system: HL-60 (human promyelocytic leukemia cells); details: read-out: Cytotoxic activity IC50 (95% CI) HL-60; 72 h exposure; ref [41]; cited from earlier work
[2] = test system: SF295 (human glioblastoma cells); details: read-out: Cytotoxic activity IC50 (95% CI) SF295; 72 h exposure; ref [41]; cited from earlier work
[3] = test system: six cancer cell lines (HL-60, HCT-116, PC3, SF295, MDA-MB-435, OVCAR-8); experiment: MTT cytotoxicity assay, cancer cell lines overall; format: cell-based, human; details: classified by IC50
[4] = test system: intracellular ROS; experiment: Generation of intracellular ROS; format: cell-based
[5] = test system: A549 cells (human non-small cell lung adenocarcinoma); experiment: DNA survival assay, NQO1-dependency with or without dicoumarol; format: cell-based; details: two hours exposure
[6] = test system: PC3 cells; experiment: Annexin V/PI detection of phosphatidylserine externalization; format: cell-based, human; details: 5 μM, 6 h; for phosphatidylserine externalization, pre-treated with NAC: 5 mM NAC pre-exposure (24 h); for phosphatidylserine externalization, co-treated with dicoumarol: dicoumarol 50 μM
Procedure, shortened: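 PC3 cells were grown in RPMI 1640 with 10% FBS, 2 mM L-glutamine and penicillin/streptomycin at 37 °C and 5% CO2. They were exposed to 5 μM test compound for 6 h, either after a 24 h pre-exposure to 5 mM N-acetylcysteine or with 50 μM dicoumarol co-treatment. Cells were stained with FITC-Annexin V plus PI and read by flow cytometry, with early apoptosis as FITC only and late as FITC+PI. 10,000 events were counted per experiment, debris excluded, n = 3.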

## CC1(C)OC2=C(C(=O)C(=O)c3ccccc32)C(N=[N+]=[N-])[C@@H]1Br (stereo partly drawn) [Compound 9]
[1]
  IC50: 1430 nM
[2]
  IC50: 1930 nM

## C#Cc1cccc(NC2CC(C)(C)OC3=C2C(=O)c2ccccc2C3=O)c1 (stereo not drawn) [Compound 4, 4-((3-ethynylphenyl)amino)-2,2-dimethyl-3,4-dihydro-2H-benzo[g]chromene-5,10-dione]
[3]
  activity classification against cancer cell lines: non-active

## CC1(C)OC2=C(C(=O)C(=O)c3ccccc32)C1Nc1cccc(-c2cn(C[Se]c3ccccc3)nn2)c1 (stereo not drawn) [Compound 21, 2,2-dimethyl-3-((3-(1-((phenylselanyl)methyl)-1H-1,2,3-triazol-4-yl)phenyl)amino)-2,3-dihydronaphtho[1,2-b]furan-4,5-dione]
[4]; cultures pre-exposed with NAC
  generation of intracellular ROS, pre-exposed with NAC: not able to generate ROS
[4]; short exposure (1 h)
  generation of intracellular ROS: led to the generation of intracellular ROS
[5]
  NQO1 Specific: NQO1-dependent
[6]
  phosphatidylserine externalization: significant increase
  phosphatidylserine externalization, pre-treated with NAC: not observed
  phosphatidylserine externalization, co-treated with dicoumarol: not observed
[3]
  activity classification against cancer cell lines: highly active (highly active (IC50 < 2 μM))

## CC1(C)OC2=C(C(=O)C(=O)c3ccccc32)C1n1cc(C[Se]c2ccccc2)nn1 (stereo not drawn) [Compound 22, 2,2-dimethyl-3-(4-((phenylselanyl)methyl)-1H-1,2,3-triazol-1-yl)-2,3-dihydronaphtho[1,2-b]furan-4,5-dione]
[5]
  NQO1 Specific: NQO1-dependent
[6]
  phosphatidylserine externalization: significant increase
  phosphatidylserine externalization, pre-treated with NAC: not observed
  phosphatidylserine externalization, co-treated with dicoumarol: not observed

## O=C1C(=O)c2ccccc2C2=C1CC(Cn1cc(C[Se]c3ccccc3)nn1)O2 (stereo not drawn) [Compound 26, 2-((4-((phenylselanyl)methyl)-1H-1,2,3-triazol-1-yl)methyl)-2,3-dihydronaphtho[1,2-b]furan-4,5-dione]
[3]
  activity classification against cancer cell lines: highly active (highly active (IC50 < 2 μM))
